This note sets out measurements from ChEMBL document CHEMBL1142947, “Gallium(III) and iron(III) complexes of alpha-N-heterocyclic thiosemicarbazones: synthesis, characterization, cytotoxicity, and interaction with ribonucleotide reductase” (J Med Chem, 2007).

Experiment [1] concerns the target T1, Ribonucleoside-diphosphate reductase subunit M2 (Mus musculus) (UniProt P11157).
T1 sequence (whole entry): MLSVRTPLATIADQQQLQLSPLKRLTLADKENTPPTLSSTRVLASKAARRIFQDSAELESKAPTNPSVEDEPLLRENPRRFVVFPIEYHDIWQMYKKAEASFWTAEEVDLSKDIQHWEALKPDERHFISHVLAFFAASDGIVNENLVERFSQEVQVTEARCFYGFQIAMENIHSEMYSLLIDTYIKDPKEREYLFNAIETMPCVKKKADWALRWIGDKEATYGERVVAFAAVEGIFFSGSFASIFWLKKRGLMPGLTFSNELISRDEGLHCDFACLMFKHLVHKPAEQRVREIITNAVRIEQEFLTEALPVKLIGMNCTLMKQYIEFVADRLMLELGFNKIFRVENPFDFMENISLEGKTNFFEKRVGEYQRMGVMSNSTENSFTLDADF
The experiment can be described thus: Effect on mouse ribonucleotide reductase R2 protein measured by tyrosyl radical concentration in aerobic condition at 3 mM, 298 K after 1 min. The method, boiled down: (§1)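 Reconstituted purified mouse R2 diluted to 30 µM monomer in 50 mM Tris/HCl pH 7.6, 100 mM KCl. Compound added from 3 mM stock (DMSO, or water for nitrates) to a final 30–33 µM (1:1 with monomer), about 1% DMSO, plus 1 mM DTT, under air at 298 K. Samples frozen in liquid nitrogen after each incubation; tyrosyl radical quantified by X-band EPR at 40 K.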

The target in experiment [2] is T1, Ribonucleoside-diphosphate reductase subunit M2 (Mus musculus). The experiment can be described thus: Effect on mouse ribonucleotide reductase R2 protein measured by tyrosyl radical concentration in anaerobic condition at 3 mM, 298 K after 15 mins. In a few lines:
(§2)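 Run in an anaerobic tent with argon-bubbled, vacuum-degassed buffer (50 mM Tris/HCl pH 7.6, 100 mM KCl) and solutions. Protein degassed and diluted to a final 30 µM R2 monomer with 30 µM compound (from 3 mM stocks), 1% DMSO and 1 mM DTT freshly prepared. Incubated at 298 K for 1, 15 and 1005 min total; tyrosyl radical measured by EPR at 77 K.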

Experiment [3] has the same target. The experiment can be described thus: Effect on mouse ribonucleotide reductase R2 protein measured by tyrosyl radical concentration in anaerobic condition at 3 mM, 298 K after 1005 mins. In a few lines:
as §2

The target is the same in experiment [4]. The experiment can be described thus: Effect on mouse ribonucleotide reductase R2 protein measured by tyrosyl radical concentration in aerobic condition at 30-33 µM, 298 K after 15 mins.
Experiment [5] concerns 41M. The experiment can be described thus: Cytotoxicity against human 41M cells after 96 hrs by MTT assay. Format: cell-based. In a few lines: (§3)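 Adherent cells grown in MEM with 10% heat-inactivated FBS, 1 mM sodium pyruvate, 4 mM L-glutamine and nonessential amino acids at 37 °C, 5% CO2. Seeded at 4 × 10^3 cells/well and preincubated 24 h. Exposed 96 h to DMSO stocks serially diluted in medium (DMSO ≤0.5%). MTT added for 4 h, formazan dissolved in DMSO, read at 550 nm (ref 690 nm). IC50 interpolated from T/C curves; ≥3 independent experiments, six cultures per concentration.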
(In general: Tetrazolium assays rely on reduction of a dye to a coloured formazan, in cell work by metabolically active cells.)

In experiment [6] the target is T1, Ribonucleoside-diphosphate reductase subunit M2 (Mus musculus). The experiment can be described thus: Effect on mouse ribonucleotide reductase R2 protein measured by tyrosyl radical concentration in aerobic condition at 3 mM, 298 K after 1005 mins. The method, boiled down:
as §1

The target is the same in experiment [7]. The experiment can be described thus: Effect on mouse ribonucleotide reductase R2 protein measured by tyrosyl radical concentration in anaerobic condition at 3 mM, 298 K after 1 min. In a few lines:
as §2

Experiment [8] is described as follows: Cytotoxicity against human SKBR3 cells after 96 hrs by MTT assay. Particulars: SK-BR-3, 96 h. Format: cell-based. The method, boiled down:
as §3

In general, IC50 refers to the point on the concentration scale where inhibition reaches its midpoint. A higher IC50 goes with weaker potency in that assay. Regarding `C/C(=N\NC(=S)N(C)C)c1ccccn1`, the Activity in experiment [1] came to 17.2 µM; in experiment [2] it was 0 µM; in experiment [3], 0 µM; in experiment [4] it was 7 µM; in experiment [6], 0.5 µM; in experiment [7] it was 8.5 µM. The IC50 in experiment [5] came out at 0.22 nM; in experiment [8], 2.7 nM.

As for `C/C(=N\NC(=S)N1CCCC1)c1cnccn1`, the figures for the IC50 in experiment [5] and in experiment [8] were 1.1 nM and 5 nM, respectively.

Turning to `C/C(=N\NC(=S)N1CCCC1)c1ccccn1`, the figures for the IC50 in experiment [5] and in experiment [8] were 0.36 nM and 3.1 nM, respectively.

For `C/C(=N\NC(=S)N(C)C)c1cnccn1`, the IC50 in experiment [5] is 0.073 nM; in experiment [8], 1.4 nM.

`C/C(=N\NC(=S)N1CCCCC1)c1cnccn1`: the 50% inhibitory concentration (IC50) in experiment [5] is 0.41 nM; in experiment [8], 2.2 nM.
